From ChEMBL document CHEMBL1800057, “Discovery of dual inducible/neuronal nitric oxide synthase (iNOS/nNOS) inhibitor development candidate 4-((2-cyclobutyl-1H-imidazo[4,5-b]pyrazin-1-yl)methyl)-7,8-difluoroquinolin-2(1H)-one (KD7332) part 2: identification of a novel, potent, and selective series of benzimidazole-quinolinone …” (J Med Chem, 2010)

How the values were obtained:
[1] = species on record: Homo sapiens; assay: Ratio of IC50 for human nNOS to EC50 for human iNOS
[2] = target: T1, Nitric oxide synthase 1 (Homo sapiens, UniProt P29475); assay: Inhibition of human nNOS expressed in HEK293 cells assessed as inhibition ionomycin induced nitric oxide production at 10 uM incubated for 24 hrs measured after 18 hrs of ionomycin challenge using 2,3-diaminonaphthalene by fluorescence assay; format: cell-based
[3] = target: T2, Nitric oxide synthase 3 (Homo sapiens, UniProt P29474); assay: Inhibition of human eNOS expressed in HEK293 cells assessed as inhibition A23187 induced nitric oxide production incubated for 24 hrs measured after 18 hrs of […] challenge using 2,3-diaminonaphthalene by fluorescence assay; format: cell-based
T2 sequence (P29474 whole entry): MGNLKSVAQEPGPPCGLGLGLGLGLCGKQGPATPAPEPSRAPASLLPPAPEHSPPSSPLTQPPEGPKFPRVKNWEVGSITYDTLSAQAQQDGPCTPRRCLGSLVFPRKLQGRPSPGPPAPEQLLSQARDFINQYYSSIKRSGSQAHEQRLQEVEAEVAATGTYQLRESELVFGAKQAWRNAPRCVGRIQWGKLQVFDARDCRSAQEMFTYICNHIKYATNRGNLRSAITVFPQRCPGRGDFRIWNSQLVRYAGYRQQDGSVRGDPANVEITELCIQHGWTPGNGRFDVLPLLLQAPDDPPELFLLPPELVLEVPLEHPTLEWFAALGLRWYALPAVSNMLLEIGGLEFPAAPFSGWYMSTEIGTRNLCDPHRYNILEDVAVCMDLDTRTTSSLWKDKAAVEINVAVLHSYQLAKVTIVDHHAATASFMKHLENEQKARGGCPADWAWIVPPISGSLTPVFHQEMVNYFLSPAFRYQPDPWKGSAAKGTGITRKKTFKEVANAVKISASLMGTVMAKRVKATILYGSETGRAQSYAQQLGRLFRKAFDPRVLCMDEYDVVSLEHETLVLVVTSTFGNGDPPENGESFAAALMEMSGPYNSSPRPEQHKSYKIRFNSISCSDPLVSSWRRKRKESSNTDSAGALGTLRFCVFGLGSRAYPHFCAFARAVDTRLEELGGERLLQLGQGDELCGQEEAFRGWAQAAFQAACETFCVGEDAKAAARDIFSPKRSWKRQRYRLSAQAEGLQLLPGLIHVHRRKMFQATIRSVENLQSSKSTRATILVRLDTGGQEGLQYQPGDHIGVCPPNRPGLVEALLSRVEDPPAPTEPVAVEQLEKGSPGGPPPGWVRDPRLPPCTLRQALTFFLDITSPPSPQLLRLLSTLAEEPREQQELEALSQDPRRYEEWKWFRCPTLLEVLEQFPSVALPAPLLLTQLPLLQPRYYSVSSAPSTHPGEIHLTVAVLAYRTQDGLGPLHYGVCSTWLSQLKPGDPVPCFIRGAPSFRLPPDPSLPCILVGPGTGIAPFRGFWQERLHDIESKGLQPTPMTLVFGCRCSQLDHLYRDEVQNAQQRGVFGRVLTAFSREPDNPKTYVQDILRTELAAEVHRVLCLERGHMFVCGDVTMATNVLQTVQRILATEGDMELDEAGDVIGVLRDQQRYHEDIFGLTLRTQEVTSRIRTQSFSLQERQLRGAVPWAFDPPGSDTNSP
How it was run: (§1)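 HEK293 cells transfected for 4 h at 37 °C with human nNOS (10 μg) or human eNOS (15 μg) plasmid (Fugene 6, 3:1). Cells replated at 5e5 cells/mL and dosed with compound at once; SEITU (100 μM final) as positive control. After 24 h, cells activated with A23187 (83 nM final) for eNOS or ionomycin (30 μM final) for nNOS. NO read 18 h later as nitrite-DAN fluorescence.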

[4] = target: T3, Nitric oxide synthase 3 (Homo sapiens) (UniProt P29474); assay: Inhibition of human eNOS expressed in HEK293 cells assessed as inhibition A23187 induced nitric oxide production at 100 uM incubated for 24 hrs measured after 18 hrs of […] challenge using 2,3-diaminonaphthalene by fluorescence assay; format: cell-based
T3 sequence (whole entry): T2 sequence (P29474 whole entry)

[5] = species on record: Homo sapiens; assay: Ratio of IC50 for human eNOS to EC50 for human iNOS
[6] = target: Nitric oxide synthase, inducible (Homo sapiens, UniProt P35228); assay: Inhibition of human iNOS expressed in HEK293 cells assessed as inhibition of nitric oxide production after 18 hrs using 2,3-diaminonaphthalene by fluorescence assay; format: cell-based
How it was run: (§2)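 HEK293 cells grown to ~70% confluence in DMEM/10% FBS with pen/strep, transiently transfected with 10 μg human or murine iNOS plasmid plus Fugene 6 for 4 h at 37 °C, 10% CO2. Cells replated at 5e5 cells/mL and dosed with compound at once; 1400W (100 μM final) as positive control. After 18 h, DAN (10 μg/mL final) in HCl (0.1 N final) added for 20 min at room temperature. Fluorescence read after NaOH (0.12 N final).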

[7] = target: T1, Nitric oxide synthase 1; assay: Inhibition of human nNOS expressed in HEK293 cells assessed as inhibition ionomycin induced nitric oxide production incubated for 24 hrs measured after 18 hrs of ionomycin challenge using 2,3-diaminonaphthalene by fluorescence assay; format: cell-based; how it was run: as §1
[8] = tested on: Liver; assay: Half life in mouse liver microsomes assessed as formation of oxidation product and glucuronide conjugate; format: ADME, Microsome
How it was run: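 Mouse liver microsomes run under combined phase I oxidation and phase II glucuronide conjugation; half-life reported in minutes.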

[9] = target: T4, Nitric oxide synthase, inducible (Mus musculus, UniProt P29477); assay: Inhibition of mouse iNOS expressed in HEK293 cells assessed as inhibition of nitric oxide production after 18 hrs using 2,3-diaminonaphthalene by fluorescence assay; format: cell-based; how it was run: as §2
T4 sequence (P29477 whole entry): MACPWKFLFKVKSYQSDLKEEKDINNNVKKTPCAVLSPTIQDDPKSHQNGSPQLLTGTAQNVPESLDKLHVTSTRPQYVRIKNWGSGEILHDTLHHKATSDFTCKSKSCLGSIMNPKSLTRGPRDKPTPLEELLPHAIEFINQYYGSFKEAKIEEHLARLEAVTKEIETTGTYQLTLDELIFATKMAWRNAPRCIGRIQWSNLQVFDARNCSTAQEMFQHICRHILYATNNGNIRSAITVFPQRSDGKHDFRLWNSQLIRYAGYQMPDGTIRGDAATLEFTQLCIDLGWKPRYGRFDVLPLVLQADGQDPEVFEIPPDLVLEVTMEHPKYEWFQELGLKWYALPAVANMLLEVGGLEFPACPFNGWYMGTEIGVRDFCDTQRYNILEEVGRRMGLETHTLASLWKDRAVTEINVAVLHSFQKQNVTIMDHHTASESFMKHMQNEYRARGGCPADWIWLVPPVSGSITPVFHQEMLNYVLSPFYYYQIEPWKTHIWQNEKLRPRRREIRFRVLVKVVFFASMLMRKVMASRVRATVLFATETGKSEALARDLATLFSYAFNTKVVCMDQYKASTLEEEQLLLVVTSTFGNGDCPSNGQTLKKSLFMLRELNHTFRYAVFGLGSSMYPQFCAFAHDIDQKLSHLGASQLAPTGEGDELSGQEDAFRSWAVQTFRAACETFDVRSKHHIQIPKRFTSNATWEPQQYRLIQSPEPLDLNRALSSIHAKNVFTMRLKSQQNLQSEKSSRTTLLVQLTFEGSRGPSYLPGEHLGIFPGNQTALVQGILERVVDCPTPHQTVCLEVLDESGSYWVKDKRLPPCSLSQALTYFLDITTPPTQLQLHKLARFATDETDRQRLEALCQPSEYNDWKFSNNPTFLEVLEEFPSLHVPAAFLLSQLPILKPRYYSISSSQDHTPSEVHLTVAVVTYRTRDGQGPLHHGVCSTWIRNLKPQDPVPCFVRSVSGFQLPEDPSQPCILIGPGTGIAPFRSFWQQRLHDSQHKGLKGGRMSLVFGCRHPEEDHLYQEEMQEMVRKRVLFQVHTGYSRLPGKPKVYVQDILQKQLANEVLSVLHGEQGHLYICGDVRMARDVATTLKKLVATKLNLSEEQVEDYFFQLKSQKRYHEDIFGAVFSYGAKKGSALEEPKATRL

[10] = AUC in mouse at 3 mg/kg, iv and 10 mg/kg, po; format: ADME, organism-based; conditions: plasma
[11] = Half life in mouse at 10 mg/kg, po; format: ADME, organism-based; parameters: dose 10 mg/kg, route oral; conditions: in vivo
[12] = Cmax in mouse at 3 mg/kg, iv and 10 mg/kg, po; format: ADME, organism-based; conditions: in vivo
[13] = tested on: Mus musculus; assay: Inhibition of LPS-induced iNOS activation in BALB/c mouse assessed as plasma nitrate levels administered via oral gavage before LPS challenge measured after 6 to 8 hrs using 2,3-diaminonaphthalene by fluorescence assay; format: functional
How it was run: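 Male BALB/c mice dosed by oral gavage (90% PEG/5% Tween 80/5% PVP + 0.5% w/v CMC) immediately before LPS (10 mg/kg ip in 0.9% NaCl). Mice killed at 6 h. EDTA plasma analysed for nitrate and drug levels; nitrite measured by DAN fluorescence.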

T1 sequence (P29475 whole entry): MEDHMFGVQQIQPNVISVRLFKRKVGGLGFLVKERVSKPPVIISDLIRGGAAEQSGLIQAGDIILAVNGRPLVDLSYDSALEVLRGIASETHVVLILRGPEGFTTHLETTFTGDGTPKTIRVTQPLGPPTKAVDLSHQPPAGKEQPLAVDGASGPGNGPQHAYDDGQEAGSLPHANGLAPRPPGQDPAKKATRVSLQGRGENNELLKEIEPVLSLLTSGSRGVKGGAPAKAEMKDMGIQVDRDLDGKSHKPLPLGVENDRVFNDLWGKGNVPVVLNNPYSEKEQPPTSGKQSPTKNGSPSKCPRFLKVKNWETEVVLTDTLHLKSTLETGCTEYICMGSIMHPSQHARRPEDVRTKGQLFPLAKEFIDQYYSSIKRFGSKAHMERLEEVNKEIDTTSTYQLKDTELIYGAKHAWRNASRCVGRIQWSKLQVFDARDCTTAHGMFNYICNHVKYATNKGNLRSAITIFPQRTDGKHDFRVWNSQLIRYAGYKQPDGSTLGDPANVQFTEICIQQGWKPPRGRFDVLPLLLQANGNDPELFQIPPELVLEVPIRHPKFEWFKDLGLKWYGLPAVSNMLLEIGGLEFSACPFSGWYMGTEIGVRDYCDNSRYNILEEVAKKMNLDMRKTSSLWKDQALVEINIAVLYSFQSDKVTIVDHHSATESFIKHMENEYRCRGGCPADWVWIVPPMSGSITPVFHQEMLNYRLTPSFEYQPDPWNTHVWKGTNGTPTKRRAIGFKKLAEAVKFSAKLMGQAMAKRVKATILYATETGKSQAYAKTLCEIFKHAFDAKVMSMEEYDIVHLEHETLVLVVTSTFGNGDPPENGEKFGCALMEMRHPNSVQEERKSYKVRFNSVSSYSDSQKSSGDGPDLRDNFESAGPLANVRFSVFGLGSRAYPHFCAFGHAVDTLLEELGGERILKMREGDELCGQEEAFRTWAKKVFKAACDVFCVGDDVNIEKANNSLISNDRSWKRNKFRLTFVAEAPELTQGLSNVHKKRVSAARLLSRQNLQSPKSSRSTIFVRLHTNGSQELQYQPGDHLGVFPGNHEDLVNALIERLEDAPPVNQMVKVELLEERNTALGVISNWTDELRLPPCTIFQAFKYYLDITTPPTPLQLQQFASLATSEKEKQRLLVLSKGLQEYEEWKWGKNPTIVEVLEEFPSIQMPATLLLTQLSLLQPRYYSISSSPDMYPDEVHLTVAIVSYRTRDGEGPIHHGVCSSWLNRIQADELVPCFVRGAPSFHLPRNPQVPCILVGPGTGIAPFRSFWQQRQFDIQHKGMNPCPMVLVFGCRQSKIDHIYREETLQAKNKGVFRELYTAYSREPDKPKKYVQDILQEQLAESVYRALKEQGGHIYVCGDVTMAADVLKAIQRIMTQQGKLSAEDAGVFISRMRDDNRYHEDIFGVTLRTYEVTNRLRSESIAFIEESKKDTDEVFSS
Sequence of Nitric oxide synthase, inducible (Homo sapiens, UniProt P35228) (P35228 whole entry): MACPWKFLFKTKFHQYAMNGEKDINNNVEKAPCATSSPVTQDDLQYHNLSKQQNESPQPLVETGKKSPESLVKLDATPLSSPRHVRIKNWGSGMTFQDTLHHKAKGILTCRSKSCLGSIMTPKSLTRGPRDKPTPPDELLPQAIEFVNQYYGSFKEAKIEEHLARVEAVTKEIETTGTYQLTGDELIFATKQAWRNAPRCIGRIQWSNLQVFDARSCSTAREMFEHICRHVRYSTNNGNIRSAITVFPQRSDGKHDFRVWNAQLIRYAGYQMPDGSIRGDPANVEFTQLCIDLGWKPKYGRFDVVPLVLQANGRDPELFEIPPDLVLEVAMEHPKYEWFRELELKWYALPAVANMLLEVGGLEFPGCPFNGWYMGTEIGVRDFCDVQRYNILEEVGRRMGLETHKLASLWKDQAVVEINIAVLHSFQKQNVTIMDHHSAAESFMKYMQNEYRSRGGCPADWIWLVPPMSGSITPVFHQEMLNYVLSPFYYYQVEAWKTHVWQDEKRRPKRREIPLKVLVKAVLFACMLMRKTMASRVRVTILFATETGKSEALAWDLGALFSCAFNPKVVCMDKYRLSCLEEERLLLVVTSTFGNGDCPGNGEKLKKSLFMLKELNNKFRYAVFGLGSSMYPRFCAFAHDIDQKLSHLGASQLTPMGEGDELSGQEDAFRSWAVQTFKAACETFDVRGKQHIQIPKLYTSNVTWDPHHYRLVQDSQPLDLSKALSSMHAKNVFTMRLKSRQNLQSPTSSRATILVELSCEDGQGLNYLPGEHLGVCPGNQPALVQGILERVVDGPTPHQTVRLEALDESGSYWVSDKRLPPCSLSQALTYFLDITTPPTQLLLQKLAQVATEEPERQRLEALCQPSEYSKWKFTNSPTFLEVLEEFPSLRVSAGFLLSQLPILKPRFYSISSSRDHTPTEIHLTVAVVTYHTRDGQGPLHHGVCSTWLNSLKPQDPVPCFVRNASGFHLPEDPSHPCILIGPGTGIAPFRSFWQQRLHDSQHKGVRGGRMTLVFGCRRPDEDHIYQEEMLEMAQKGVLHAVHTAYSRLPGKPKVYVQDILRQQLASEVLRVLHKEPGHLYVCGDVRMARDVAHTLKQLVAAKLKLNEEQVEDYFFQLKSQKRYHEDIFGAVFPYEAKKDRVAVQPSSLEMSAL

Ratio EC50 [1] | inhibition [2] | EC50 [3] | inhibition [4] | Ratio EC50 [5] | EC50 [6] | EC50 [7] | t1/2 [8] | EC50 [9] | AUC [10] | half-life [11] | Cmax [12] | Structure (SMILES) | ED50 [13]
> 6 | < 50% | > 100 µM | < 50% | > 56 | 1770 nM | > 10000 nM | > 120 min | – | – | – | – | O=c1cc(Cn2c(CC3CCCC3)nc3ccccc32)c2ccc(F)c(F)c2[nH]1 | –
> 0.5 | < 50% | > 100 µM | < 50% | > 6 | 18000 nM | > 10000 nM | 66 min | – | – | – | – | O=c1cc(Cn2c(-c3ccccn3)nc3ccccc32)c2ccc(F)c(F)c2[nH]1 | –
6.2 | – | > 100 µM | < 50% | > 480 | 210 nM | 1300 nM | > 120 min | – | – | – | – | COc1ccnc2c1nc(C1CCC1)n2Cc1cc(=O)[nH]c2c(F)c(F)ccc12 | –
1 | – | > 100 µM | < 50% | > 133 | 750 nM | 770 nM | > 120 min | – | – | – | – | O=c1cc(Cn2c(C3CCCC3)nc3ccccc32)c2ccc(F)c(F)c2[nH]1 | –
1.2 | – | 5.9 µM | – | 23 | 260 nM | 320 nM | > 120 min | 2100 nM | 10000 ng·h/mL | 84 min | 5700 ng/mL | O=c1cc(Cn2c(C3CCC3)nc3ccccc32)c2ccc(F)c(F)c2[nH]1 | 4 mg/kg
> 2 | < 50% | 1.6 µM | – | 0.4 | 4300 nM | > 10000 nM | > 120 min | – | – | – | – | CCc1nc2ccccc2n1Cc1cc(=O)[nH]c2c(F)c(F)ccc12 | –
13 | – | > 100 µM | < 50% | > 670 | 150 nM | 2000 nM | 86 min | – | – | – | – | O=c1cc(Cn2c(C3CCC3)nc3c(C(F)(F)F)ccnc32)c2ccc(F)c(F)c2[nH]1 | –
7.2 | – | > 100 µM | < 50% | > 560 | 180 nM | 1300 nM | 50 min | – | – | – | – | O=c1cc(Cn2c(C3CCC3)nc3cccnc32)c2ccc(F)c(F)c2[nH]1 | –
> 12 | < 50% | > 100 µM | < 50% | > 12 | 8600 nM | > 10000 nM | 43 min | – | – | – | – | O=c1cc(Cn2c(-c3cncs3)nc3ccccc32)c2ccc(F)c(F)c2[nH]1 | –
> 1 | < 50% | > 100 µM | < 50% | > 11 | 9300 nM | > 10000 nM | > 120 min | – | – | – | – | O=c1cc(Cn2c(-c3cccnc3)nc3ccccc32)c2ccc(F)c(F)c2[nH]1 | –
> 1 | < 50% | > 100 µM | < 50% | > 8 | 12000 nM | > 10000 nM | > 120 min | – | – | – | – | Cc1ccncc1-c1nc2ccccc2n1Cc1cc(=O)[nH]c2c(F)c(F)ccc12 | –
5.3 | < 50% | 5.8 µM | – | 1 | 5900 nM | > 10000 nM | > 120 min | – | – | – | – | Cn1cncc1-c1nc2ccccc2n1Cc1cc(=O)[nH]c2c(F)c(F)ccc12 | –
0.5 | – | > 100 µM | < 50% | > 74 | 1360 nM | 650 nM | > 120 min | – | – | – | – | CC(C)CCc1nc2ccccc2n1Cc1cc(=O)[nH]c2c(F)c(F)ccc12 | –
2.8 | – | > 100 µM | < 50% | > 370 | 270 nM | 760 nM | 36 min | – | – | – | – | O=c1cc(Cn2c(C3CCC3)nc3c(Cl)ccnc32)c2ccc(F)c(F)c2[nH]1 | –
0.6 | – | > 100 µM | < 50% | > 11 | 8900 nM | 5000 nM | > 120 min | – | – | – | – | O=c1cc(Cn2c(C3CCCCC3)nc3ccccc32)c2ccc(F)c(F)c2[nH]1 | –
